Screening results: PubChem, SRMLSC
This is one part of a sample in which hits are shown more often than they occur.
H69AR growth 86K = growth inhibitors of human H69AR lung tumor cells. H69AR lung tumor viability, ATP luminescence, 72 h; active compounds read low. viability, % at 10 µM. 85,000 compounds, 6% hits. AID 598;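 active = viability at or below 40%; inactive = viability above 40%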;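 also: multidrug resistant small cell line overexpressing MRP-1 efflux transporter; 100% = mean luminescence of untreated control wells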
Lung fibro prol = blocks proliferation of human lung fibroblasts; AID 719; 85,000 compounds, 1.1% hits; LL 47 human lung fibroblast viability, ATP luminescence; active compounds read low; viability, % at 10 µM;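 active = viability at or below 50% in the single dose screen; inactive = viability above 50%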;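 also: compound exposure lasted 72 h before the ATP readout; 100% = median luminescence of untreated cell-only wells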
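Signal: luminescent ATP detection, CellTiter-Glo; assay system: LL 47 human lung fibroblasts; input: 1,150 cells/well; incubation: overnight cell rest, 72 h compound treatment at 37 °C; measure: % viability versus median cells-only luminescence; medium: IMEM growth medium with 15% fetal bovine serum; dosing: compound addition at 0.1% DMSO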
HCT116 PTEN-null = PTEN-deleted cell growth suppression. HCT116 PTEN-null viability, CellTiter-Glo, 60 h; active compounds read low. viability, % at 10 µM. 140,000 compounds, 1.2% hits;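 active = viability at or below a set limit, 4 SD under the median of all tested compounds, cut at about 3.7% in these data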;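 also: PTEN knockout HCT116 line with beta catenin targeted HCT116 as companion control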
HUVEC prolif 384 = blocks proliferation of human endothelial cells; 86,000 compounds, 1.1% hits; AID 648; HUVEC proliferation, CellTiter-Glo luminescence, 72 h; active compounds read low; viability, % at 10 µM (by protocol);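 active = viability at or below 30%; inactive = viability above 30%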;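 also: 100% = median luminescence of DMSO-only cell control wells on each plate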
HCT116 bCat-KO = beta-catenin-lacking colon tumor cell growth suppression; HCT116 beta-catenin knockout viability, CellTiter-Glo, 60 h; active compounds read low; viability, % at 10 µM; 140,000 compounds, 1.5% hits;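 active = viability at or under a set limit, the compound median less 4 SD, cut at about 6% in these data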;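 also: 0% = Hyamine 1622 control at 20 µM and 100% = untreated cell control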
An asterisk follows results filed as active; nt = no result given.

SMILES	H69AR growth 86K	Lung fibro prol	HCT116 PTEN-null	HUVEC prolif 384	HCT116 bCat-KO
CC(C)N1C(=O)C(Cc2nc3ccccc3c(=O)n2-c2ccccc2)c2ccccc21 (configuration not stated)	nt	nt	65.5	nt	61.9
O=C1c2ccccc2C(=O)N1SC1CCCCC1	0.6*	62.5	81.8	76.2	81.2
CCc1ccc(N(C(=O)Cn2nnc(-c3ccccc3)n2)C(C(=O)NC2CCCCC2)c2ccccn2)cc1 (configuration not stated)	nt	nt	78.4	nt	83.1
CCCCNC(=O)CC(=O)Nc1ccccc1C(=O)O	93.4	97.3	90.2	94.3	106.7
CCc1ccc2[nH]c(=O)c(CN(CCCN3CCOCC3)C(=O)Nc3cccc(Cl)c3)cc2c1	29.3*	60.8	1.9*	14.6*	1.9*
O=C(NC(=S)Nc1ccc2c(c1)OCCO2)c1cccc2ccccc12	nt	nt	85.4	nt	77.2
CC(C)NC(=O)CC(c1ccccc1)c1cc(Br)ccc1O (configuration not stated)	101.1	97.9	93.8	76.4	96.3
Cc1cc(Nc2nc3ccccc3nc2Cl)n(-c2ccccc2C)n1	16.9*	91.7	60.6	108.7	58.0
CC(NC(=O)COc1ccc(-c2nnco2)cc1)c1ccc(Cl)cc1Cl (configuration not stated)	nt	nt	84.3	nt	89.4
O=C(Nc1ccc([N+](=O)[O-])cc1)/C(=C/c1cccc([N+](=O)[O-])c1)NC(=O)C1CCCCC1	56.8	84.8	53.8	84.1	71.2
COc1ccccc1NC(=S)NCc1ccc2c(c1)OCO2	nt	nt	95.8	nt	83.9
CCOc1ccccc1C(=O)Nc1ccccc1-c1ccccc1	nt	nt	72.7	nt	79.3
Cc1ccc(C(=O)NNC(=O)C2CCCN(c3ncccn3)C2)cc1 (configuration not stated)	nt	nt	118.9	nt	105.4
Cc1ccc(C(=O)Nc2ccc3cn[nH]c3c2)cc1S(=O)(=O)N1CCCCC1	30.1*	92.8	60.8	99.3	73.1
COc1cccc(NC(=O)Nc2nnc(-c3ccccc3SCc3ccccc3)s2)c1	16.6*	66.0	29.7	78.5	32.0
CC1(C)CC(=O)C2=C(C1)c1c(ccc3ccccc13)NC2c1ccc(Br)o1 (configuration not stated)	33.1*	97.0	71.5	67.4	59.4
COc1ccc(-c2cc(C(F)(F)F)nc(N3CCN(c4ccc(F)cc4)CC3)n2)cc1OC	17.2*	93.5	102.4	68.1	99.0
CCn1cc(/C=N/NC(=O)COc2cccc3cccnc23)c2ccccc21	nt	nt	94.6	nt	95.3
CC(C)Cc1nc2oc3c(Cl)ncnc3c2c2c1CCC2	70.3	44.6*	0.8*	3.3*	0.9*
Cc1cc(-c2n[nH]c(=S)o2)c(C)n1-c1ccccc1	38.5*	98.9	70.7	89.8	67.6
COc1ccccc1N=c1oc2c(OC)cccc2cc1C(=O)NCc1ccco1	14.7*	85.7	7.5	60.7	12.4
COc1ccc(S(=O)(=O)N2CCN(CC(=O)Nc3cc(OC)cc(OC)c3)CC2)cc1	4.9*	103.3	94.7	85.8	92.4
CCOC(=O)COc1ccc2ccccc2c1/C=C/[N+](=O)[O-]	nt	nt	2.6*	nt	3.3*
CCOC(=O)C1=C(C(F)(F)F)Nc2ncnn2C1c1ccc(OC)cc1OC (configuration not stated)	nt	nt	101.2	nt	99.9
COC(=O)c1ccccc1NC(=O)C1CC(=O)N(c2ccc(F)cc2)C1 (configuration not stated)	nt	nt	87.0	nt	94.2
SMILES	H69AR growth 86K	Lung fibro prol	HCT116 PTEN-null	HUVEC prolif 384	HCT116 bCat-KO
COc1ccc(C(=O)/C=C/c2ccccc2F)c(OC(=O)c2ccc([N+](=O)[O-])cc2)c1	nt	nt	23.3	nt	31.8
C=CCn1cccc(/C=C/C(=O)c2ccc(C(C)(C)C)cc2)c1=S	nt	nt	1.8*	nt	1.4*
COc1cc2ccccc2cc1C(=O)Nc1ccc(N2CCN(C)CC2)cc1	7.1*	72.2	nt	9.0*	nt
CCOC(=O)c1c(NC(=O)C2CCCO2)sc(C(=O)OC(C)(C)C)c1C (configuration not stated)	10.1*	85.4	39.6	72.0	53.1
O=C(NC(=S)N(Cc1ccccc1)c1ccccn1)C1CC1	nt	nt	94.7	nt	89.4
CCCn1c2ccc(/C(C)=N\O)cc2c2cc(/C(C)=N/O)ccc21	27.1*	89.8	71.6	82.5	80.0
Cc1cc(C)nc(SC2=CS(=O)(=O)c3ccccc32)n1	5.8*	58.1	1.8*	93.6	2.0*
CSc1nc2ccccc2n1CC(=O)Nc1c(C)cccc1C	74.8	106.2	61.8	85.5	47.2
COc1ccccc1N/C(N)=N/c1nc(CSc2ccc(C)cc2)cc(=O)[nH]1	22.9*	nt	62.6	59.1	71.5
COc1ccc(C(=O)N/N=C/c2cc3ccccc3[nH]c2=S)cc1	nt	nt	56.1	nt	46.5
CN1CCN(c2ccccc2NC(=O)c2ccc(-c3ccc(Cl)cc3Cl)o2)CC1	31.6*	93.8	7.1	5.8*	5.5*
Nc1ccc(-c2nc3ccc([N+](=O)[O-])cc3[nH]2)cc1	nt	nt	81.1	nt	80.2
N/C(=N/O)c1nc(N2CCCC2)nc(N(c2ccccc2)c2ccccc2)n1	52.6	84.7	88.4	87.0	89.9
O=C(c1cccc(NS(=O)(=O)c2ccc(F)c(F)c2)c1)N1CCN(Cc2ccccc2)CC1	nt	nt	92.7	nt	90.2
COc1ccccc1N1CCN(C(=O)c2oc3cc(C)cc(C)c3c2C)CC1	23.1*	91.1	63.8	80.1	69.3
Cc1cc(NS(=O)(=O)c2ccc(Nc3nc(-c4ccc(O)cc4)cs3)cc2)no1	nt	nt	102.7	nt	86.2
Cc1nc(NC2=NCN(Cc3cccnc3)CN2)nc2c(C)cccc12	36.9*	51.5	nt	70.2	nt
CS(=O)(=O)c1ccc2nc(NC(=O)c3cc(-c4ccccc4)nn3-c3ccccc3)sc2c1	nt	nt	71.1	nt	86.8
COCCn1cc(C(=O)N2CCN(C)CC2)c2c3ccccc3n(C)c2c1=O	74.5	99.6	95.4	96.9	102.1
O=C(CSc1nc2ccccc2o1)N1CCN(S(=O)(=O)c2ccc3ccccc3c2)CC1	nt	nt	47.9	nt	39.1
c1ccc(-n2cnc3cc(NCc4cccs4)ccc32)cc1	23.3*	60.8	16.1	72.6	13.1
COCCCNC(=O)c1ccc2c(=O)n(Cc3ccc4c(c3)OCO4)c(=S)[nH]c2c1	57.5	113.1	78.8	22.3*	83.1
COC(=O)c1c(NC(=O)c2ccco2)sc(C)c1C	86.6	98.8	88.7	83.5	86.2
O=C(OCC(=O)N(C1CCCCC1)C1CCCCC1)c1cnccn1	1.2*	106.5	85.4	98.1	78.5
CCn1c(CN2CCN(c3cccc(C)c3C)CC2)n[nH]c1=S	nt	nt	86.7	nt	88.9
CCC1(C)OCC(Cn2c3ccccc3c3ccccc32)O1 (configuration not stated)	25.4*	85.7	91.8	64.7	77.0
